We go through 8 compounds from ChEMBL document CHEMBL1177775, “A novel synthesis of 3-aryl coumarins and evaluation of their antioxidant and lipoxygenase inhibitory activity” (Bioorg Med Chem Lett, 2010).

The test system of experiment [1] is Radical scavenging activity. Description: Antioxidant activity assessed as DPPH radical scavenging activity at 50 uM after 20 mins. The class given is functional. An outline of the steps: (§1)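 Interaction with the stable DPPH free radical in an iron-free system, with compounds at 50 μM. Readings were taken at 20 and 60 min. Each experiment was run at least in triplicate, and the standard deviation of absorbance was under 10% of the mean.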
Background: DPPH is a stable violet radical that fades when it is reduced.

Experiment [2] deals with Radical scavenging activity. As to the kind of experiment: Antioxidant activity assessed as DPPH radical scavenging activity at 50 uM after 60 mins. The experiment is classed as functional. An outline of the steps: as §1
Experiment [3] in a line: Antioxidant activity assessed as inhibition of AAPH-induced lipid peroxidation at 100 uM by UV spectrophotometry. The class given is functional.
In another experiment the test system is Glycine max. Description: Inhibition of soybean lipoxygenase at 100 uM.

The structures appear in SMILES notation. Activity calls are given as the source filed them. No cut-off for these calls is given here.

For the compound `Cc1c(-c2ccc(O)cc2)c(=O)oc2ccccc12`, the Activity stood at 5% in experiment [1] and 9% in experiment [2]. The inhibition in experiment [3] came to 20%. In the experiment on Glycine max, the inhibition entry is “inactive”.
In the case of `Cc1c(C)c2c(c(C)c1O)CCC(C)(C(=O)O)O2` (stereo not drawn), the inhibition in experiment [3] came out at 63%.
As to `Cc1c(-c2ccccc2Br)c(=O)oc2ccccc12`, the figures for the Activity in experiment [1] and in experiment [2] were 4% and 3%, respectively. Moreover, the inhibition was determined as 20% in experiment [3] and 6% with Glycine max.
In the same order, the values of `COc1ccc(-c2c(C)c3ccccc3oc2=O)cc1OC` are 8%, 10%, 36% and 31%.
Take `CC(Cc1ccc(O)c(O)c1)C(C)Cc1ccc(O)c(O)c1` (stereo not drawn): the values for the Activity in experiment [1] and in experiment [2] were 84% and 83%, respectively. This compound also showed an inhibition with Glycine max of 40%.
Take `COc1ccc(-c2c(C)c3ccccc3oc2=O)cc1`: the Activity in experiment [1] amounted to 5%; in experiment [2], 2%. For the same compound, the inhibition in experiment [3] is 24%; in the experiment with Glycine max, 62%.
Consider `Cc1c(-c2ccc(Br)cc2)c(=O)oc2ccccc12`, for which the Activity was found to be 3% in experiment [1] and 4% in experiment [2]. Also, the inhibition in experiment [3] stood at 70%. Besides, the inhibition entry in the experiment on Glycine max is “inactive”.
In the same order, the values of `COc1ccc(-c2cc3ccccc3oc2=O)cc1OC` are 4%, 7%, 47% and “inactive”.

By inhibition is commonly meant the percentage by which the read-out fell short of the control.
